A selection: hits, their analogues and other compounds. The true share with any hit is near 1.1%.
FXIIa inh 1536: inhibitors of human coagulation factor XIIa; P00748; purified FXIIa, Boc-QGR-AMC fluorogenic substrate, 2 h; inhibition, % at 5 µM; hit rate 0.3% among 220,000; AID 800; in the data active = inhibition above about 40%
hK5 inh: inhibitors of human kallikrein 5. Q9Y337. recombinant hK5, fluorogenic AMC substrate cleavage. inhibition, % at 5 µM. hit rate 0.59% among 210,000;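 active = inhibition of 40% or more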
Target sequence (Q9Y337 67-293 limits assumed): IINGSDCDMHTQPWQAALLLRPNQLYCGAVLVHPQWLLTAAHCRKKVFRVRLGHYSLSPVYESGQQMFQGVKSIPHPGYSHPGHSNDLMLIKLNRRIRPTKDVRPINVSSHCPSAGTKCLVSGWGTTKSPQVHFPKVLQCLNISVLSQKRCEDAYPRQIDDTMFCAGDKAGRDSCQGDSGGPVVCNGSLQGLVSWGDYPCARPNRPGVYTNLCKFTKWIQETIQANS
Lipid droplet: modulators of hepatic lipid droplet formation; AML12 mouse hepatocytes, oleate lipid droplets, BODIPY imaging; inhibition, % at 6.5 µM; hit rate 0.4% among 240,000;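 active = lipid droplet intensity inhibited by at least 50%, with more than 500 cells counted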
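System: AML12 hepatocytes (mouse). Probe or stimulus: oleic acid at 100 µM to induce lipid droplet formation. Times: overnight treatment with compound plus oleate. Detection: Image-based BODIPY and DAPI two-channel analysis. Evaluation: percent inhibition of filter-corrected integrated lipid droplet intensity per well.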
FXIa inh: blocks human coagulation factor XIa protease activity | P03951 | purified FXIa, Boc-Glu-Ala-Arg-AMC fluorogenic substrate | inhibition, % at 5 µM | hit rate 0.14% among 220,000 | AID 798;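 active = inhibition of at least 40%; inactive = inhibition below 40%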;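 note: fluorescence of freed AMC excited at 355 nm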
Biofilm kill mix: mixtures killing C. albicans biofilm. inhibition, % at 7.6 µM. hit rate 0.02% among 120,000. C. albicans biofilm persisters + clotrimazole, fluorescence viability; primary screen in compound mixtures of four per well. AID 1242;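 active = inhibition above 30.3% in the primary screen of four-compound pools, then above 30% when the compound was retested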;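 note: compounds exposed to preformed 24 h biofilms for 48 h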
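Test system: C. albicans biofilms. Buffer or medium: RPMI/MOPS medium, pH 7.0. Timing: 48 h compound exposure at 37 °C. Technique: Alamar Blue fluorescence. Evaluation: percent inhibition of biofilm viability.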
thrombin 1536: inhibitors of human thrombin | alpha-thrombin, Boc-VPR-AMC fluorogenic substrate cleavage | inhibition, % at 5 µM | hit rate 0.26% among 220,000 | AID 1046;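 active = inhibition at or above 40%; inactive = inhibition below 40%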
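System: human alpha-thrombin protein; Compound dosing: one concentration per compound, 5 µM, with 0.2% DMSO; Timing: reaction at room temperature; Technique: AMC fluorescence, 355/460 nm; Controls: enzyme without compound as high, wells lacking enzyme as low.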
A number is an active result; – = inactive; · = no result shown.

SMILES	FXIIa inh 1536	hK5 inh	Lipid droplet	FXIa inh	Biofilm kill mix	thrombin 1536
COc1cccc(NC(=O)N2CCCC2C(=O)Nc2ccc3c(c2)OCO3)c1 (stereo not drawn)	–	–	–	–	·	–
Clc1cccc(Nc2ncnc3ccc(Br)cc23)c1	–	–	·	–	·	–
CC(=O)OCC1(C)CN(c2ccccc2)N(C(C)=O)C1=O (stereo not drawn)	–	–	–	–	–	–
OC(CNc1ccccc1)COc1ccc(OCC(O)CNc2ccccc2)cc1 (stereo not drawn)	–	58	·	–	·	–
COCCCNC(=O)/C(=C\c1cccn1C)NC(=O)c1cccs1	–	–	–	–	–	49.9
CC(OC(=O)Cc1coc2ccc3ccccc3c12)C(=O)Nc1ncc(Cl)cc1Cl (stereo not drawn)	–	–	–	–	–	–
COc1ccc(/C=C(\NC(=O)c2cccs2)C(=O)Nc2ccc(C)cc2)cc1OC	–	–	–	–	–	–
COc1cc(/C=c2\s/c(=C\C(=O)C(C)(C)C)[nH]c2=O)cc(OC)c1OC	–	46.8	–	–	–	–
CCCN1CCC(NCc2cn(C)nc2-c2ccc(Oc3ccccc3)cc2)CC1	–	45	–	–	–	–
CCOc1ccc(CCNC(=O)Cn2ccc3ccccc3c2=O)cc1OCC	–	–	50.0	–	–	–
O=C(CN1C(=O)c2cccc3cccc1c23)NCc1ccc2c(c1)OCO2	105	41	·	–	·	–
CCOc1ccc(CNC(=O)C(CC)n2nc(C)n3c(cc4occc43)c2=O)cc1OC (stereo not drawn)	–	–	–	–	·	–
O=C(c1ccco1)n1nc(-c2ccccc2)nc1NCc1ccco1	–	–	–	–	·	–
O=c1c2cnn(-c3ccccc3)c2nc(-c2ccco2)n1-c1ccccc1	–	–	–	–	·	–
OCC(CO)(CO)N=Cc1c(O)ccc2ccccc12	–	–	·	–	·	–
CCOC(=O)CSC1=C(C#N)C(c2ccc(Cl)cc2)CC(=O)N1 (stereo not drawn)	–	45	·	–	·	–
CCOC(=O)c1ccccc1Oc1c(F)c(F)nc(NCCO)c1F	–	42	·	–	·	42
O=C(Cc1ccccc1[N+](=O)[O-])Nc1ccccc1C(=O)N1CCCC1	85	–	–	–	–	–
C=CCOC(=O)Cn1cnc2c(sc3nc(C)cc(C)c32)c1=O	·	·	–	·	·	·
CCOc1ccc(/C=N/Nc2ccc(C(F)(F)F)cc2[N+](=O)[O-])cc1O	–	–	74.1	–	–	–
COc1ccc(C2c3c(-c4cc(Cl)c(C)cc4O)n[nH]c3C(=O)N2Cc2cccnc2)cc1OC (stereo not drawn)	–	–	–	–	·	57
COC(=O)CNC(=O)Cc1c(C)n(C(=O)c2ccc(Cl)cc2)c2ccc(OC)cc12	·	·	–	·	·	·
COC(=O)/C(=C/Nc1ccccc1)[N+](=O)[O-]	46	–	–	–	·	–
Cc1ccc(OCc2nnc(SCC(=O)N3C(C)CCCC3C)o2)cc1 (stereo not drawn)	·	·	–	·	·	·
CCC1CN(C(=O)N2CCC(C(=O)NCc3cccc(OC)c3OC)CC2)c2cc(C)ccc2O1 (stereo not drawn)	·	·	–	·	·	·
SMILES	FXIIa inh 1536	hK5 inh	Lipid droplet	FXIa inh	Biofilm kill mix	thrombin 1536
Cc1nc(SCC(=O)NC(=O)NC(C)C)nc(C)c1C	–	50.1	–	–	–	–
Cc1nn(C)c(C)c1S(=O)(=O)N(CC(=O)NCCCN1CC(C)CC(C)C1)c1ccc(C(C)C)cc1 (stereo not drawn)	·	·	–	·	·	·
O=C(c1ccc([N+](=O)[O-])cc1)n1nc(-c2ccccc2)nc1NCc1ccc(F)cc1	–	–	–	–	–	52.3
NC(=O)c1c(NC(=O)C(=O)N2CCOCC2)sc2c1CCC2	·	·	–	·	·	·
O=C(Nc1ccc(Cl)cc1)Nc1ccccc1C(=O)NCc1ccco1	–	51	–	104	·	–
O=C(NNc1cc(Cl)ccc1Cl)c1c(F)cccc1Cl	42	–	–	–	–	–
COc1ccc(CC(=O)N2CCc3cc(OC)c(OC)cc3C2C)c(OC)c1 (stereo not drawn)	·	·	–	·	·	·
O=C(CSc1nc2cccnc2n1Cc1ccccc1)N1CCCC1	–	46	·	–	·	–
O=C(c1cccc([N+](=O)[O-])c1)n1nc(-c2ccccc2)nc1NCc1ccccc1	–	–	–	–	–	66.9
COc1cc2ncnc(Nc3cccc(Cl)c3)c2cc1OC	·	·	65	·	·	·
CCC(C(=O)Nc1ccc(C(=O)Nc2ccccc2C(=O)O)cc1)c1ccccc1 (stereo not drawn)	·	·	–	·	·	·
CCC(C)(C)n1nnnc1C(c1cc2ccc(OC)cc2[nH]c1=O)N1CCN(C2CCCCC2)CC1 (stereo not drawn)	–	57	·	–	·	–
O=C(O)CCC(=O)CCC(=O)c1ccc(Cl)cc1	–	44	–	–	·	–
